Laboratory results published in PubChem BioAssay AID602416 (Sanford-Burnham Center for Chemical Genomics, 2012).
Calls of active or inactive are those of the source.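 How the source made its calls: active means mean EC50 at or below 20 µM; inactive means the rest.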

Molecular target: CHO-XBP1 luciferase reporter, IRE1-XBP1 activation, luminescence
Assay: activators of IRE1-XBP1 adaptive UPR arm, SAR follow-up, counter-screen for apoptotic UPR arm activator project, CHO-XBP1 cells, luminescence, set 3 (AID 602416)
Method in brief: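 Assay system: CHO cells stably expressing XBP1 luciferase reporter, IRE1-XBP1 arm / Probe or stimulus: no tunicamycin stimulus in compound wells / Compound dosing: dose series, DMSO ≤1% final / Schedule: compound exposure 6 h at 37 °C / Measured by: Steady-Glo luminescence / Control set: tunicamycin 10 µg/mL high control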

Structure (SMILES) | EC50
CC1CCN(S(=O)(=O)c2ccc(NC(=O)c3ccc([N+](=O)[O-])o3)cc2)CC1 | > 80 µM (inactive)
CC(C)(C)C1CCN(S(=O)(=O)c2ccc(NC(=O)c3ccc([N+](=O)[O-])o3)cc2)CC1 | > 80 µM (inactive)
CC1(C)CCN(S(=O)(=O)c2ccc(NC(=O)c3ccc([N+](=O)[O-])o3)cc2)CC1 | > 80 µM (inactive)
O=C(Nc1ccc(S(=O)(=O)N2CCCCC2)cc1)c1ccc([N+](=O)[O-])o1 | > 80 µM (inactive)
O=C(Nc1ccc(S(=O)(=O)N2CCC(F)CC2)cc1)c1ccc([N+](=O)[O-])o1 | > 80 µM (inactive)
O=C(Nc1ccc(S(=O)(=O)N2CCC(Cl)CC2)cc1)c1ccc([N+](=O)[O-])o1 | > 80 µM (inactive)
